Data on 37 molecules can be found in ChEMBL document CHEMBL4725348, “Rational Design and Evaluation of 6-(Pyrimidin-2-ylamino)-3,4-dihydroquinoxalin-2(1H)-ones as Polypharmacological Inhibitors of BET and Kinases” (J Med Chem, 2020).

In experiment [1] the target is T1, Bromodomain-containing protein 4 (Homo sapiens, UniProt O60885). The experiment in a line: Inhibition of His6-tagged BRD4 bromodomain 1 (unknown origin) expressed in Escherichia coli Bl21(DE3) cells incubated for 4 hrs by FP assay. Put shortly:
(§1)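 Fluorescence polarization. Purified bromodomain (His6 tag removed with TEV, size-exclusion purified) equilibrated with fluorescent ligand. Compound or DMSO (2‰ final) then added and left 4 h at room temperature in the dark. Anisotropy read at ex 485/em 530 nm. IC50 values are means of at least two independent experiments; single-point inhibition tested at the listed concentration.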

In experiment [2] the target is T2, Cyclin-dependent kinase 9 (Homo sapiens, UniProt P50750). As to the kind of experiment: Inhibition of human CDK9 by mobility shift assay relative to control. Put shortly: (§2)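 Recombinant CDK9 incubated with compound and CTD3 peptide substrate. Activity read by Caliper mobility-shift; Dinaciclib served as positive control. IC50 values are means of at least two independent experiments.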
T2 sequence (P50750 whole entry): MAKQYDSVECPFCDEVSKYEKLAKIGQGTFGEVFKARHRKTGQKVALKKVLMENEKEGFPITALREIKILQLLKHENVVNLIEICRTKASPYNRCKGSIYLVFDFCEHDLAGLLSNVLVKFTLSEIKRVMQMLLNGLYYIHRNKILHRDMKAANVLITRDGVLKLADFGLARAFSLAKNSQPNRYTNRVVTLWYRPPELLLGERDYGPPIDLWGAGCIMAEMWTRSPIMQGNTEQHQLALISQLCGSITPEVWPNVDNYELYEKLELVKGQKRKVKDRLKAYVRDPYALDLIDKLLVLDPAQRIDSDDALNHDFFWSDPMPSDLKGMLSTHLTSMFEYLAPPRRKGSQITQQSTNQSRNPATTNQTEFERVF

Experiment [3] has as its target T2, Cyclin-dependent kinase 9. As to the kind of experiment: Inhibition of human CDK9 at 1 uM by mobility shift assay relative to control. Put shortly: as §2
The target of experiment [4] is T2, Cyclin-dependent kinase 9. As to the kind of experiment: Inhibition of human CDK9 at 100 nM by mobility shift assay relative to control. Put shortly:
as §2

Experiment [5] concerns the target Cyclin-dependent kinase 6 (Homo sapiens) (UniProt Q00534). The experiment in a line: Inhibition of CDK6 (unknown origin) at 1 uM relative to control.
For experiment [6] the target is unchanged. The experiment in a line: Inhibition of CDK6 (unknown origin) at 100 nM relative to control.
In experiment [7] the target is Phosphatidylinositol 4,5-bisphosphate 3-kinase catalytic subunit alpha isoform (Homo sapiens) (UniProt P42336). The experiment in a line: Inhibition PI3Kalpha (unknown origin) at 1 uM relative to control.
Sequence of Phosphatidylinositol 4,5-bisphosphate 3-kinase catalytic subunit alpha isoform (Homo sapiens) (P42336 whole entry, canonical isoform): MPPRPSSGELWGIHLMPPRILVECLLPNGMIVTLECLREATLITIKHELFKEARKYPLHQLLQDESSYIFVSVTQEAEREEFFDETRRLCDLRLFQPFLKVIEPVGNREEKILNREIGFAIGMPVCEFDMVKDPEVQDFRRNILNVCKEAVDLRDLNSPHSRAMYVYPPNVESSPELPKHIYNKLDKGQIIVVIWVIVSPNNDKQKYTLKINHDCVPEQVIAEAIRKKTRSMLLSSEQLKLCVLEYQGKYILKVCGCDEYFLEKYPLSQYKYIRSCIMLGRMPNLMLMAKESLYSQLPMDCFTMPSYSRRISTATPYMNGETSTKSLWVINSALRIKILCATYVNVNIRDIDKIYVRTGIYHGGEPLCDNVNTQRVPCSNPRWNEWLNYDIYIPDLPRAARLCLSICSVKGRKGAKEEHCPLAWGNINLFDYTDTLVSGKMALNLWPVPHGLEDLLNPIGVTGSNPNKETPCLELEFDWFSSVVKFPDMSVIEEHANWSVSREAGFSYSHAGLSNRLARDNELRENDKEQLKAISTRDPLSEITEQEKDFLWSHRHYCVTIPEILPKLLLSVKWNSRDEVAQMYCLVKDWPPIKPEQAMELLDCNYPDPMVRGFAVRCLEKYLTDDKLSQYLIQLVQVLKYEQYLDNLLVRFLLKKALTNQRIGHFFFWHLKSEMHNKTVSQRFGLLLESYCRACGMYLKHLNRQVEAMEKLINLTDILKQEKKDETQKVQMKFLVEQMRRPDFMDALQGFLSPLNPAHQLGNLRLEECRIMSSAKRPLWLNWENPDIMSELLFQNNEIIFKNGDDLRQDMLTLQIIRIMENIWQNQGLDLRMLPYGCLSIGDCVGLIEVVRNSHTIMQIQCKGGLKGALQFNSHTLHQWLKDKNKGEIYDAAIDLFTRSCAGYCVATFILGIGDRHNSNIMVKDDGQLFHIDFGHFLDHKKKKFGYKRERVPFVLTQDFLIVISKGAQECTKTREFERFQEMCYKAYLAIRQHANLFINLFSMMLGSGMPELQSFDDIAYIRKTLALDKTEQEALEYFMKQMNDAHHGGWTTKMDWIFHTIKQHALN
For experiment [8] the target is unchanged. The experiment in a line: Inhibition PI3Kalpha (unknown origin) at 100 nM relative to control.
In experiment [9] the target is T3, Aurora kinase A (Homo sapiens) (UniProt O14965).
T3 sequence (whole entry): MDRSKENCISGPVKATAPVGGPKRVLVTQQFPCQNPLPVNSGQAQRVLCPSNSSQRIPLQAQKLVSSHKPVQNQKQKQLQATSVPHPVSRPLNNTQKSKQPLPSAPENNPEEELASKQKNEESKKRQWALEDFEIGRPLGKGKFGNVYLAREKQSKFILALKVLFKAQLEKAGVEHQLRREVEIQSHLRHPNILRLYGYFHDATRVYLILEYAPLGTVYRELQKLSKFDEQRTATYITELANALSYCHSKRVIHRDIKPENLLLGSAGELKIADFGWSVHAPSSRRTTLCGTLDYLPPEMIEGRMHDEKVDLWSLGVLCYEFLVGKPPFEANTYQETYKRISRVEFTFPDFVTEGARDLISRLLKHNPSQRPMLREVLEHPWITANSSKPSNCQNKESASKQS
The experiment in a line: Inhibition AuroraA (unknown origin) at 1 uM relative to control.

Experiment [10] deals with T3, Aurora kinase A (Homo sapiens). As to the kind of experiment: Inhibition AuroraA (unknown origin) at 100 nM relative to control.
The target in experiment [11] is T1, Bromodomain-containing protein 4. As to the kind of experiment: Inhibition of His6-tagged BRD4 bromodomain 1 (unknown origin) expressed in Escherichia coli Bl21(DE3) cells at 1 uM incubated for 4 hrs by FP assay relative to control. Put shortly:
as §1

For experiment [12] the target is unchanged. The experiment in a line: Inhibition of His6-tagged BRD4 bromodomain 1 (unknown origin) expressed in Escherichia coli Bl21(DE3) cells at 10 uM incubated for 4 hrs by FP assay relative to control. The procedure, abridged: as §1

Sequence of Cyclin-dependent kinase 6 (Homo sapiens) (Q00534 whole entry): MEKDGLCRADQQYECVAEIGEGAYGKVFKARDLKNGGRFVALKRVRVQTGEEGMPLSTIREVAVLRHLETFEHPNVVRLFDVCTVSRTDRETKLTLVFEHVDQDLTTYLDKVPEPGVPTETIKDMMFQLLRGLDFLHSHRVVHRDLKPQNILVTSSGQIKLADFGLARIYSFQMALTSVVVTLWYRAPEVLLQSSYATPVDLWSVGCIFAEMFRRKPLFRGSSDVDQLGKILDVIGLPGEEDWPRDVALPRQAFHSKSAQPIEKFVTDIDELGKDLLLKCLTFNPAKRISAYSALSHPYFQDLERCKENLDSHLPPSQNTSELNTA

Take `CC(C)N1c2cc(Nc3nccc(-c4cccc5[nH]ccc45)n3)ccc2N(C)C(=O)[C@H]1C`: the half-inhibitory concentration (IC50) stood at 288 nM in experiment [1] and 13.8 nM in experiment [2].

As to `CC(C)N1c2cc(Nc3nccc(-c4ccc(N)cc4)n3)ccc2N(C)C(=O)[C@H]1C`, the half-inhibitory concentration (IC50) in experiment [1] was found to be 480 nM; in experiment [2], 48.9 nM.

`CC(C)N1c2cc(Nc3nccc(-c4cccc(C#N)c4)n3)ccc2N(C)C(=O)[C@H]1C` yielded an IC50 in experiment [1] of 161 nM. Moreover, the inhibition in [3] is 71.8%; in [4], 25.2%; in [5], 2.8%; in [6], -0.8%; in experiment [7], 63.1%; in experiment [8] it was 14.1%. Also, the values for the inhibition in experiment [9] and in experiment [10] were 54.4% and 8.7%, respectively.

As for `Cc1noc(C)c1-c1cccc(Nc2nccc(-c3ccccc3)n2)c1`, the inhibition in [11] is 2.2%.

On to `CC(C)N1c2cc(Nc3cccc(-c4cccc(C#N)c4)c3)ccc2N(C)C(=O)[C@H]1C`, for which the IC50 in experiment [1] was found to be 666 nM. Besides, the inhibition in experiment [3] is -4.1%; in experiment [4] it was 2%; in experiment [5], -3.3%; in [6] it was 2.3%; in experiment [7], 5.2%; in experiment [8] it was -0.1%. The inhibition in experiment [9] was -1.8%; in [10], -3%.

Molecule `CC(C)N1c2cc(Nc3nccc(-c4ccncc4)n3)ccc2N(C)C(=O)[C@H]1C` showed an IC50 in experiment [1] of 83 nM. Further, the inhibition in experiment [3] was 98%; in experiment [4], 94.5%; in experiment [5], 7.7%; in experiment [6], 0.2%; in experiment [7], 82.4%; in experiment [8] it was 37.5%. The inhibition stood at 43.7% in experiment [9] and 4% in [10].

With `Cc1c(N)cccc1-c1ccnc(Nc2ccc3c(c2)N(C(C)C)[C@H](C)C(=O)N3C)n1`, the half-inhibitory concentration (IC50) amounted to 115 nM in [1] and 183 nM in experiment [2].

As for `CCNc1cccc(-c2ccnc(Nc3ccc4c(c3)N(C(C)C)[C@H](C)C(=O)N4C)n2)c1`, the values for the IC50 in experiment [1] and in experiment [2] were 319 nM and 37.8 nM, respectively.

With `CC(C)N1c2cc(Nc3nccc(-c4ccnc5ccccc45)n3)ccc2N(C)C(=O)[C@H]1C`, the half-maximal inhibitory concentration (IC50) in experiment [1] is 25.3 nM; in experiment [2], 19.8 nM.

Regarding `CC(C)N1c2cc(Nc3cccc(-c4ccccc4)c3)ccc2N(C)C(=O)[C@H]1C`, in [1], the midpoint of inhibition, the IC50, lay at 357 nM. Besides, the inhibition in experiment [3] is 1.3%; in [4] it was -6.1%; in experiment [5] it was 0.9%; in experiment [6] it was 1.8%; in experiment [7], 6.1%; in experiment [8] it was -4.8%. The inhibition was -1.5% in [9] and -3.4% in experiment [10].

In the case of `COc1cccc(-c2ccnc(Nc3ccc4c(c3)N(C(C)C)[C@H](C)C(=O)N4C)n2)c1`, the figures for the concentration for half-maximal inhibition (IC50) in experiment [1] and in [2] were 965 nM and 126 nM, respectively.

As to `CC(C)N1c2cc(Nc3nccc(-c4cccc(Nc5ccccc5)c4)n3)ccc2N(C)C(=O)[C@H]1C`, the inhibition in experiment [3] is 47.8%; in experiment [4], 8.8%.

In turn, `CC(C)N1c2cc(Nc3nccc(-c4ccccc4)n3)ccc2N(C)C(=O)[C@H]1C` showed an IC50 in experiment [1] of 193 nM. Further, the inhibition in [3] was 102%; in experiment [4], 83.4%; in experiment [5], 4.8%; in [6], -0.8%; in [7] it was 22.9%; in experiment [8], 0%. Besides, the inhibition in [10] amounted to 10.6%.

Take `CC(C)N1c2cc(Nc3nccc(-c4ccccc4N)n3)ccc2N(C)C(=O)[C@H]1C`: the IC50 in [1] was 251 nM; in experiment [2] it was 39.2 nM.

In the case of `CC(C)N1c2cc(Nc3ncc(F)c(-c4cncc5ccccc45)n3)ccc2N(C)C(=O)[C@H]1C`, the IC50 worked out at 81.3 nM in [1] and 23.9 nM in experiment [2].

Regarding `Cc1noc(C)c1-c1cccc(Nc2nccc(-c3ccncc3)n2)c1`, the inhibition in [11] was 37.7%.

As to `Cc1cc(F)ccc1-c1ccnc(Nc2ccc3c(c2)N(C(C)C)[C@H](C)C(=O)N3C)n1`, the IC50 in experiment [1] was 156 nM; in [2], 578 nM.

Take `CC(C)N1c2cc(Nc3ncc(Cl)c(-c4cncc5ccccc45)n3)ccc2N(C)C(=O)[C@H]1C`: the concentration for half-maximal inhibition (IC50) is 58.1 nM in experiment [1] and 23 nM in experiment [2].

On to `COc1ccccc1-c1cccc(Nc2ccc3c(c2)N(C(C)C)[C@H](C)C(=O)N3C)c1`, for which the half-maximal inhibitory concentration (IC50) in [1] was 820 nM. The inhibition in [3] was 3.8%; in [4] it was -3%; in [5] it was -0.1%; in [6], -1.4%; in [7] it was 3%; in experiment [8], -2.6%. The inhibition was -0.8% in [9] and 1.1% in experiment [10].

Take `CC(C)N1c2cc(Nc3nccc(-c4c[nH]c5ccccc45)n3)ccc2N(C)C(=O)[C@H]1C`: inhibition in experiment [1] was half-maximal at 329 nM (IC50). Besides, the results for the inhibition in experiment [3] and in [4] were 58.6% and 7.6%, respectively.

Consider `CC(C)N1c2cc(Nc3nccc(-c4cccc5nn(C)cc45)n3)ccc2N(C)C(=O)[C@H]1C`, for which the IC50 in experiment [1] is 168 nM; in experiment [2], 110 nM.

On to `Cc1cnc(Nc2ccc3c(c2)N(C(C)C)[C@H](C)C(=O)N3C)nc1-c1cncc2ccccc12`, for which the half-inhibitory concentration (IC50) in experiment [1] worked out at 19.1 nM; in experiment [2], 100 nM.

For the molecule `CC(C)N1c2cc(Nc3nccc(-c4cccc5ncccc45)n3)ccc2N(C)C(=O)[C@H]1C`, the half-maximal inhibitory concentration (IC50) in [1] was 15.2 nM; in experiment [2] it was 81.6 nM.

On to `CNc1cccc(-c2ccnc(Nc3ccc4c(c3)N(C(C)C)[C@H](C)C(=O)N4C)n2)c1`, for which the concentration for half-maximal inhibition (IC50) in [1] was 173 nM; in experiment [2] it was 22 nM.

In the case of `COc1ccc(-c2ccnc(Nc3ccc4c(c3)N(C(C)C)[C@H](C)C(=O)N4C)n2)cc1`, the IC50 was 535 nM in experiment [1] and 31.7 nM in experiment [2].

Consider `Cc1cccc(-c2ccnc(Nc3ccc4c(c3)N(C(C)C)[C@H](C)C(=O)N4C)n2)c1`, for which the figures for the concentration for half-maximal inhibition (IC50) in experiment [1] and in experiment [2] were 760 nM and 196 nM, respectively.

As to `CC(C)N1c2cc(Nc3nccc(-c4cccc(NC5CCCCC5)c4)n3)ccc2N(C)C(=O)[C@H]1C`, the IC50 in experiment [2] amounted to 169 nM. For the same molecule, the inhibition in experiment [12] is 13%.

For the molecule `COc1ccccc1-c1ccnc(Nc2ccc3c(c2)N(C(C)C)[C@H](C)C(=O)N3C)n1`, the IC50 in [1] was 477 nM. Also, the inhibition was 104% in [3]; 67.9% in experiment [4]; 8.1% in experiment [5]; 2.3% in experiment [6]; 0.1% in experiment [7]; -2.1% in experiment [8]. The inhibition was 86.8% in [9] and 37.4% in [10].

Regarding `CC(C)N1c2cc(Nc3nccc(-c4cccc5cnccc45)n3)ccc2N(C)C(=O)[C@H]1C`, the values for the half-inhibitory concentration (IC50) in [1] and in experiment [2] were 75.9 nM and 79.8 nM, respectively.

In experiment [1], `CC(C)N1c2cc(Nc3cccc(-c4ccncc4)c3)ccc2N(C)C(=O)[C@H]1C` returned an IC50 of 77.3 nM. In addition, the inhibition in experiment [3] is 0.7%; in experiment [4], 2.2%; in experiment [5], 0.7%; in [6], 2.7%; in [7], -1%; in experiment [8] it was -4.1%. Further, the values for the inhibition in experiment [9] and in [10] were 14.2% and -6.1%, respectively.

Regarding `Cc1ccc(N)cc1-c1ccnc(Nc2ccc3c(c2)N(C(C)C)[C@H](C)C(=O)N3C)n1`, the IC50 in experiment [1] is 236 nM; in experiment [2] it was 151 nM.

Turning to `CC(C)Nc1cccc(-c2ccnc(Nc3ccc4c(c3)N(C(C)C)[C@H](C)C(=O)N4C)n2)c1`, the IC50 worked out at 268 nM in experiment [1] and 50.9 nM in [2].

`Cc1ccccc1-c1ccnc(Nc2ccc3c(c2)N(C(C)C)[C@H](C)C(=O)N3C)n1` showed an IC50 in [1] of 271 nM. In addition, the inhibition in experiment [3] amounted to 1%; in [4], 1.5%.

For `COc1cc(F)ccc1-c1ccnc(Nc2ccc3c(c2)N(C(C)C)[C@H](C)C(=O)N3C)n1`, the values for the IC50 in experiment [1] and in experiment [2] were 497 nM and 46.9 nM, respectively.

As for `CC(C)N1c2cc(Nc3nccc(-c4cccc5c4CCCN5)n3)ccc2N(C)C(=O)[C@H]1C`, the IC50 is 27 nM in [1] and 67 nM in experiment [2].

Regarding `CC(C)N1c2cc(Nc3nccc(-c4cccc(N)c4)n3)ccc2N(C)C(=O)[C@H]1C`, the 50% inhibitory concentration (IC50) in experiment [1] came out at 120 nM; in experiment [2] it was 5.9 nM.

Consider `Cc1ccc(-c2ccnc(Nc3ccc4c(c3)N(C(C)C)[C@H](C)C(=O)N4C)n2)cc1`, for which the half-inhibitory concentration (IC50) in experiment [1] was determined as 5850 nM; in [2], 488 nM.
